Experimental data published in ChEMBL document CHEMBL1158184, “Synthesis and anti-CVB 3 evaluation of substituted 5-nitro-2-phenoxybenzonitriles” (Bioorg Med Chem Lett, 2008).

How the values were obtained:
Coxsackievirus B3 = test: Antiviral activity against Coxsackievirus B3 assessed as reduction of virus-induced cytopathogenicity after 3 days by MTS assay; format: functional, organism-based; details: Enterovirus B, 72 h
Method in brief: (§1)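 MTS-based CPE reduction assay. Confluent cell monolayers were infected with 100 CCID50 of virus and left 2 h at 37 °C for adsorption, then the inoculum was removed and serial compound dilutions were added. MTS/PMS was added for 2 h and OD was read at 498 nm. EC50 was derived from %CPE relative to uninfected and infected untreated controls.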

Coxsackievirus B5 = test: Antiviral activity against Coxsackievirus B5 in african green monkey Vero cells; format: functional; method in brief: as §1
Coxsackievirus B2 = test: Antiviral activity against Coxsackievirus B2 in african green monkey Vero cells; format: functional; method in brief: as §1
Echovirus E11 = test: Antiviral activity against Echovirus 11 in human MRC5 cells; format: functional; method in brief: as §1
Echovirus E9 = test: Antiviral activity against Echovirus 9 in human MRC5 cells; format: functional; method in brief: as §1
Coxsackievirus B4 = test: Antiviral activity against Coxsackievirus B4 in african green monkey Vero cells; format: functional; method in brief: as §1
Coxsackievirus A24 = test: Antiviral activity against Coxsackievirus A24 in human MRC5 cells; format: functional
Method in brief: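 MTS-based CPE-reduction assay. Confluent monolayers were infected with 100 CCID50 of virus and adsorbed for 2 h at 37 °C; virus was then removed and serial compound dilutions added. Cultures were incubated 3 days at 37 °C until complete CPE in the untreated virus control. After MTS/PMS for 2 h, OD was read at 498 nm, %CPE calculated against uninfected and infected-untreated controls, and EC50 derived.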

Coxsackievirus B6 = test: Antiviral activity against Coxsackievirus B6 in african green monkey Vero cells; format: functional; method in brief: as §1
Coxsackievirus B1 = test: Antiviral activity against Coxsackievirus B1 in african green monkey Vero cells; format: functional; method in brief: as §1
enterovirus D68 = test: Antiviral activity against Enterovirus 68 in human MRC5 cells; format: functional; method in brief: as §1

COc1ccccc1Oc1ccc([N+](=O)[O-])cc1C#N
IC50 (Coxsackievirus B3): 54 µM

N#Cc1cc([N+](=O)[O-])ccc1Oc1cccc(Cl)c1Cl
Activity (Coxsackievirus B5): 4.8 µM
Activity (Coxsackievirus B2): 8.6 µM
Activity (Echovirus E11): >323 µM
IC50 (Coxsackievirus B3): 4.9 µM
Activity (Echovirus E9): >323 µM
Activity (Coxsackievirus B4): 17 µM
Activity (Coxsackievirus A24): >309 µM
Activity (Coxsackievirus B6): 10 µM
Activity (Coxsackievirus B1): 3.3 µM
Activity (enterovirus D68): >323 µM

N#Cc1cc([N+](=O)[O-])ccc1Oc1ccccc1Br
IC50 (Coxsackievirus B3): > 143 µM

CS(=O)(=O)c1ccc(Oc2ccc([N+](=O)[O-])cc2C#N)cc1
IC50 (Coxsackievirus B3): 174 µM

N#Cc1cc([N+](=O)[O-])ccc1Oc1ccccc1
Activity (Coxsackievirus B5): 10 µM
Activity (Coxsackievirus B2): 17 µM
Activity (Echovirus E11): >416 µM
IC50 (Coxsackievirus B3): 8.7 µM
Activity (Echovirus E9): >416 µM
Activity (Coxsackievirus B4): 26 µM
Activity (Coxsackievirus A24): >240 µM
Activity (Coxsackievirus B6): 19 µM
Activity (Coxsackievirus B1): 6.9 µM
Activity (enterovirus D68): >416 µM

COc1ccc(Oc2ccc([N+](=O)[O-])cc2C#N)cc1
IC50 (Coxsackievirus B3): 46 µM

N#Cc1cc([N+](=O)[O-])ccc1Oc1ccccc1Cl
Activity (Coxsackievirus B5): 3.1 µM
Activity (Coxsackievirus B2): 6.2 µM
Activity (Echovirus E11): 35 µM
IC50 (Coxsackievirus B3): 6.9 µM
Activity (Echovirus E9): 35 µM
Activity (Coxsackievirus B4): 14 µM
Activity (Coxsackievirus A24): 23 µM
Activity (Coxsackievirus B6): 8.1 µM
Activity (Coxsackievirus B1): 5.6 µM
Activity (enterovirus D68): 22 µM

N#Cc1ccc(Oc2ccc([N+](=O)[O-])cc2C#N)cc1
IC50 (Coxsackievirus B3): 4.1 µM

CC(=O)c1ccc(Oc2ccc([N+](=O)[O-])cc2C#N)cc1
IC50 (Coxsackievirus B3): 35 µM

N#Cc1cc([N+](=O)[O-])ccc1Oc1ccc(Cl)cc1Cl
IC50 (Coxsackievirus B3): 13 µM

COc1cccc(Oc2ccc([N+](=O)[O-])cc2C#N)c1
IC50 (Coxsackievirus B3): 12 µM

N#Cc1cc([N+](=O)[O-])ccc1Oc1ccc(Cl)cc1
Activity (Echovirus E11): >364 µM
IC50 (Coxsackievirus B3): 5 µM
Activity (Echovirus E9): >364 µM
Activity (enterovirus D68): >364 µM

Cc1ccc(Oc2ccc([N+](=O)[O-])cc2C#N)cc1
IC50 (Coxsackievirus B3): 6.2 µM

N#Cc1cc([N+](=O)[O-])ccc1Oc1ccc(Br)cc1
IC50 (Coxsackievirus B3): 5.7 µM

CSc1ccc(Oc2ccc([N+](=O)[O-])cc2C#N)cc1
IC50 (Coxsackievirus B3): 93 µM

N#Cc1cc([N+](=O)[O-])ccc1Oc1cc(Cl)cc(Cl)c1
IC50 (Coxsackievirus B3): > 81 µM

N#Cc1cc([N+](=O)[O-])ccc1Oc1ccc(Cl)c(Cl)c1
Activity (Coxsackievirus B5): 18 µM
Activity (Coxsackievirus B2): 15 µM
Activity (Echovirus E11): 6.7 µM
IC50 (Coxsackievirus B3): 6.5 µM
Activity (Echovirus E9): >324 µM
Activity (Coxsackievirus B4): 17 µM
Activity (Coxsackievirus A24): 1.8 µM
Activity (Coxsackievirus B6): 12 µM
Activity (Coxsackievirus B1): 15 µM
Activity (enterovirus D68): 12 µM

N#Cc1cc([N+](=O)[O-])ccc1Oc1cccc(Cl)c1
IC50 (Coxsackievirus B3): 4.9 µM

N#Cc1cc([N+](=O)[O-])ccc1Oc1cc(Cl)ccc1Cl
Activity (Echovirus E11): >323 µM
IC50 (Coxsackievirus B3): 3.8 µM
Activity (Echovirus E9): >323 µM
Activity (enterovirus D68): >323 µM

N#Cc1cc([N+](=O)[O-])ccc1Oc1cccc(C(=O)O)c1
IC50 (Coxsackievirus B3): > 352 µM

N#Cc1cc([N+](=O)[O-])ccc1Oc1cccc([N+](=O)[O-])c1
IC50 (Coxsackievirus B3): 38 µM

Cc1cc(Oc2ccc([N+](=O)[O-])cc2C#N)ccc1Cl
Activity (Coxsackievirus B5): 2.1 µM
Activity (Coxsackievirus B2): 5.2 µM
Activity (Echovirus E11): >346 µM
IC50 (Coxsackievirus B3): 2 µM
Activity (Echovirus E9): >346 µM
Activity (Coxsackievirus B4): >346 µM
Activity (Coxsackievirus A24): 234 µM
Activity (Coxsackievirus B6): >346 µM
Activity (Coxsackievirus B1): 4.8 µM
Activity (enterovirus D68): >346 µM

N#Cc1cc([N+](=O)[O-])ccc1Oc1cc(Cl)c(Cl)cc1Cl
IC50 (Coxsackievirus B3): 59 µM

N#Cc1cc([N+](=O)[O-])ccc1Oc1cccc(N)c1
IC50 (Coxsackievirus B3): 241 µM

N#Cc1cc([N+](=O)[O-])ccc1Oc1ccc(C(=O)O)cc1
IC50 (Coxsackievirus B3): > 352 µM

N#Cc1cc([N+](=O)[O-])ccc1Oc1ccc([N+](=O)[O-])cc1
Activity (Echovirus E11): >350 µM
IC50 (Coxsackievirus B3): 3.3 µM
Activity (Echovirus E9): >350 µM
Activity (Coxsackievirus A24): >350 µM
Activity (enterovirus D68): >350 µM

CC(=O)Nc1cccc(Oc2ccc([N+](=O)[O-])cc2C#N)c1
IC50 (Coxsackievirus B3): 121 µM

CC(=O)Nc1ccc(Oc2ccc([N+](=O)[O-])cc2C#N)cc1
IC50 (Coxsackievirus B3): > 336 µM

N#Cc1cc([N+](=O)[O-])ccc1Oc1cccc(Br)c1
IC50 (Coxsackievirus B3): 5 µM

CC(C)c1cccc(Oc2ccc([N+](=O)[O-])cc2C#N)c1
IC50 (Coxsackievirus B3): 40 µM

CN(C)c1cccc(Oc2ccc([N+](=O)[O-])cc2C#N)c1
IC50 (Coxsackievirus B3): 31 µM

CC(=O)c1cccc(Oc2ccc([N+](=O)[O-])cc2C#N)c1
IC50 (Coxsackievirus B3): 57 µM

N#Cc1ccccc1Oc1ccc([N+](=O)[O-])cc1C#N
IC50 (Coxsackievirus B3): 11 µM

N#Cc1cccc(Oc2ccc([N+](=O)[O-])cc2C#N)c1
IC50 (Coxsackievirus B3): 7.4 µM

N#Cc1cc([N+](=O)[O-])ccc1Oc1ccc(Cl)cc1N
IC50 (Coxsackievirus B3): > 53 µM

Cc1cc(Oc2ccc([N+](=O)[O-])cc2C#N)ccc1[N+](=O)[O-]
IC50 (Coxsackievirus B3): 11 µM

N#Cc1cc([N+](=O)[O-])ccc1Oc1ccc(Br)cc1Cl
IC50 (Coxsackievirus B3): 3.7 µM

N#Cc1ccc(Oc2ccc([N+](=O)[O-])cc2C#N)c(Cl)c1
IC50 (Coxsackievirus B3): 7.3 µM

N#Cc1cc([N+](=O)[O-])ccc1Oc1ccc(Br)cc1Br
IC50 (Coxsackievirus B3): 6.2 µM

Cc1ccc(Oc2ccc([N+](=O)[O-])cc2C#N)cc1C
IC50 (Coxsackievirus B3): 99 µM

Cc1ccccc1Oc1ccc([N+](=O)[O-])cc1C#N
IC50 (Coxsackievirus B3): 57 µM

Cc1cccc(Oc2ccc([N+](=O)[O-])cc2C#N)c1
Activity (Coxsackievirus B5): 13 µM
Activity (Coxsackievirus B2): 11 µM
Activity (Echovirus E11): >393 µM
IC50 (Coxsackievirus B3): 6.4 µM
Activity (Echovirus E9): >393 µM
Activity (Coxsackievirus B4): 22 µM
Activity (Coxsackievirus A24): 19 µM
Activity (Coxsackievirus B6): 22 µM
Activity (Coxsackievirus B1): 8.9 µM
Activity (enterovirus D68): 76 µM

Cc1cc(Oc2ccc([N+](=O)[O-])cc2C#N)ccc1Br
IC50 (Coxsackievirus B3): 2.6 µM

N#Cc1cc([N+](=O)[O-])ccc1Oc1ccc(Br)c(Cl)c1
IC50 (Coxsackievirus B3): 6.7 µM

Cc1cc(Cl)ccc1Oc1ccc([N+](=O)[O-])cc1C#N
IC50 (Coxsackievirus B3): 11 µM

CCc1cc(Oc2ccc([N+](=O)[O-])cc2C#N)ccc1Cl
IC50 (Coxsackievirus B3): > 330 µM

N#Cc1cc([N+](=O)[O-])ccc1Oc1ccc([N+](=O)[O-])cc1Cl
IC50 (Coxsackievirus B3): 39 µM

N#Cc1cc([N+](=O)[O-])ccc1Oc1ccc(N)c([N+](=O)[O-])c1
IC50 (Coxsackievirus B3): 10 µM

N#Cc1cc([N+](=O)[O-])ccc1Oc1ccc(Cl)c(Cl)c1Cl
IC50 (Coxsackievirus B3): > 146 µM

N#Cc1cc([N+](=O)[O-])ccc1Oc1c(Cl)cc(Cl)cc1Cl
IC50 (Coxsackievirus B3): 72 µM

CC(C)(C)c1ccc(Oc2ccc([N+](=O)[O-])cc2C#N)cc1
IC50 (Coxsackievirus B3): > 338 µM

N#Cc1cc([N+](=O)[O-])ccc1Oc1ccc(CO)cc1
IC50 (Coxsackievirus B3): 121 µM

N#Cc1cc([N+](=O)[O-])ccc1Oc1ccc(I)cc1
IC50 (Coxsackievirus B3): 5.7 µM

N#Cc1cc([N+](=O)[O-])ccc1Oc1cccc(NC(N)=S)c1
IC50 (Coxsackievirus B3): 234 µM

C[S+]([O-])c1ccc(Oc2ccc([N+](=O)[O-])cc2C#N)cc1 (stereo not given)
IC50 (Coxsackievirus B3): 205 µM

N#Cc1cc([N+](=O)[O-])ccc1Oc1ccc(Cl)cc1Br
IC50 (Coxsackievirus B3): 3.7 µM

N#Cc1cc([N+](=O)[O-])ccc1Oc1cccc(NC(N)=O)c1
IC50 (Coxsackievirus B3): > 335 µM

N#Cc1cc([N+](=O)[O-])ccc1Oc1ccc(N)cc1
IC50 (Coxsackievirus B3): 106 µM

N#Cc1cc([N+](=O)[O-])ccc1Oc1cccc(I)c1
IC50 (Coxsackievirus B3): 5.7 µM

N#Cc1cc([N+](=O)[O-])ccc1Oc1ccc(C(N)=O)cc1
IC50 (Coxsackievirus B3): > 353 µM

Cc1cc(C)cc(Oc2ccc([N+](=O)[O-])cc2C#N)c1
IC50 (Coxsackievirus B3): > 324 µM
